Sampled rows, rich in hits. Any-hit rate of the full collection: about 3%.
UBC13 polyUb: blocks human UBC13 polyubiquitin chain formation | inhibition, % at 20 µM | actives 0.47% (n = 330,000) | P61088 | TR-FRET; in the data active = inhibition above about 45%, passing the limit was not always enough
Target sequence (P61088 whole entry, looked up): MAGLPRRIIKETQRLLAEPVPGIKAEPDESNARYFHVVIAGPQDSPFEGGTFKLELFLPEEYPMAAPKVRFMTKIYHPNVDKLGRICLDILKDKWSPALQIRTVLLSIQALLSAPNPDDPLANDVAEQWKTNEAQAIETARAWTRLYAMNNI
MPTP inh: blocks calcium-induced mitochondrial swelling. inhibition, % at 10 µM. isolated mouse mitochondria, Ca2+ swelling absorbance, 30 min. actives 1.4% (n = 360,000). AID 602449;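 active = inhibition of 50% or more, scaled per plate between neutral and stimulator controls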
Apaf-1 inh: inhibitors of human Apaf-1 apoptosome; O14727; reconstituted apoptosome caspase-3 activity, DEVD-Rh110 fluorescence; inhibition, % at 20 µM; actives 0.71% (n = 330,000); AID 489030; active = inhibition of at least 40% at 20 µM
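Assay system – apoptosome proteins · Medium – Hepes buffer, pH 7.5 · Also added – cytochrome c with DEVD-Rh110 · Timing – 30 min compound preincubation, 50 min activation, room temperature · Detection – Rh110 fluorescence, excitation 480 nm, emission 540 nm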
iPSC survival up: hiPSC single-cell survival enhancement | survival enhancement, % at 20 µM | actives 0.044% (n = 360,000) | ATPlite luminescence; 100% = ROCK inhibitor wells, 0% = DMSO; in the data active = survival enhancement above about 18%;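 note: cells exposed to compounds for 16 hours before the ATP read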
MIN6 prolif: induces beta-cell replication in MIN6 cells; AID 2380; MIN6 cells proliferation, ATPlite luminescence, 48 h; cells starved in 0.2% serum; 100% = growth in 10% serum; proliferation, % at 10 µM; actives 0.29% (n = 330,000);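 active = compounds whose signal lies at least 3.5 SD above the mean of all wells on their plate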
Granule exo inh: blocks lytic granule exocytosis. inhibition, % at 10 µM. actives 0.66% (n = 360,000). TALL-104 LAMP-1 surface exposure, flow cytometry; cells stimulated with thapsigargin and PMA;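 active = inhibition above about 55%, limit read from the data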
Of the large screens only hits and unclear results are named; the others gave an inactive call.

Cc1cc(-c2ccc([N+](=O)[O-])cc2)nc2ccccc12	none
COC(=O)[C@]12CCCCC=C1N(Cc1ccc3c(c1)OCO3)C(=O)[C@H](CC(=O)N1CCCCC1)C2	none (no result: UBC13 polyUb, Apaf-1 inh, iPSC survival up, MIN6 prolif)
C=CCOC(=O)C1=C[C@H](C(C)(C)C)[C@@H](CCCO)[C@H](OCC)O1	Granule exo inh 69
CCOC(=O)[C@]12CCC=C1N(Cc1ccc(Cl)cc1Cl)C(=O)[C@H](CC(=O)NCC13CC4CC(CC(C4)C1)C3)C2	none (no result: UBC13 polyUb, Apaf-1 inh, MIN6 prolif)
CS(=O)(=O)c1ccc(-c2sc3ccccc3c2C#CCCO)cc1	none
Cc1ccc2c(c1)C(=C(C#N)C#N)C(=O)N2CCN1CCCCC1	Granule exo inh 56
CCc1cccc(NC(=O)COC(=O)c2c(C)nn(-c3ccccc3)c2C)c1	none (no result: UBC13 polyUb, Apaf-1 inh, MIN6 prolif)
CSCCC(NC(=O)c1ccccc1Cl)C(=O)N1CCCCC1 (configuration not stated)	none
O=C1/C(=C/c2ccncc2)CCC/C1=C\c1ccncc1	iPSC survival up 90 (no result: UBC13 polyUb, Apaf-1 inh, MIN6 prolif)
CN(Cc1ccccc1)C(=O)CCC1CCN(S(C)(=O)=O)CC1	none
Cc1cccc(NC(=S)NNC(=O)c2cccc([N+](=O)[O-])c2)c1	none
COC(=O)c1ccc(NC(=O)c2ccc(NC(=O)c3ccco3)cc2)cc1	Apaf-1 inh 44
CCN(CC)CCNC(=O)c1cc2c(=O)n(C)c3ccccc3c2n1C	UBC13 polyUb 48
O=C(Nc1ccccc1-c1nnc(SCc2ccc(Cl)cc2)o1)c1ccccc1	none
Cc1cccc(N(CC(=O)N2CCc3ccccc3C2)S(C)(=O)=O)c1C	none
COc1ccc(-n2ccn(CC(=O)Nc3ccccc3OC)c(=O)c2=O)cc1	none
COc1cc(C2Oc3ccccc3C=C2[N+](=O)[O-])cc(OC)c1OC (configuration not stated)	Granule exo inh 60 (no result: UBC13 polyUb, Apaf-1 inh, MIN6 prolif)
CC1CCCCN1S(=O)(=O)c1ccc(C(=O)N(CCCN(C)C)c2nc3ccc(Br)cc3s2)cc1 (configuration not stated)	UBC13 polyUb 52, Apaf-1 inh 67
Cc1ccc2c(c1)C(N1CCCC1=O)CC(c1ccco1)N2 (configuration not stated)	Granule exo inh 87
Cc1cn([C@@H](CCCCNC(=O)OC(C)(C)C)C(=O)NCCCCCCCCCCC(=O)N2CCN(C(=O)OC(C)(C)C)CC2)nn1	none
FC(F)(F)c1cccc(NC(=S)NCc2ccccn2)c1	none
CC(=O)N/C(=N/c1nc(C)cc(C)n1)Nc1ccc(C)cc1C	Granule exo inh 66
CC(=O)Nc1ccc(OCC(O)CN2CCN(S(=O)(=O)c3ccc(NC(C)=O)cc3)CC2)cc1 (configuration not stated)	none
COC(=O)CCC(=O)OC1(C)C(=O)C2=CN(C(CO)CO)C(c3ccc(OC)cc3)=CC2=C(Br)C1=O (configuration not stated)	Apaf-1 inh 81 (no result: MPTP inh, iPSC survival up, Granule exo inh)
COc1ccccc1Nc1nnc(SCC(=O)NC2CC2)s1	none
O=[N+]([O-])c1ccc2c3n([n+]([O-])c2c1)CCN=C3c1ccc(Cl)cc1	Granule exo inh 78
CNC(=S)Nc1cccc([N+](=O)[O-])c1	none
NC(Cc1c[nH]c2ccccc12)C(=O)Nc1ccccc1 (configuration not stated)	none
CC(C)(C)OC(=O)NCc1ccc(NC(=O)c2nc[nH]c2C(=O)NCCNC(=O)c2[nH]cnc2C(=O)Nc2ccc(CNC(=O)OC(C)(C)C)cc2)cc1	Granule exo inh 62
CN(C)CCCNC(=O)C[C@H]1C[C@H](C(=O)N2CCCCC2)[C@@]2(C)c3[nH]c4cc(CCC(=O)N(C)C)ccc4c3CCN2C1=O	none (no result: UBC13 polyUb, MIN6 prolif)
C#CCOCCOCCOCCNc1nc(N2CCN(C(=O)[C@H](Cc3ccc(O)cc3)n3cc([C@@H](N)CC(C)C)nn3)CC2)nc(N2CCN(C(=O)[C@H](Cc3ccc(O)cc3)n3cc([C@@H](N)CC(C)C)nn3)CC2)n1	UBC13 polyUb 63 (no result: MPTP inh, iPSC survival up, Granule exo inh)
Cc1ccccc1Nc1nc(-c2sc(NC(=O)c3ccccc3)nc2C)cs1	UBC13 polyUb 93 (no result: MPTP inh, iPSC survival up, Granule exo inh)
CCOc1ccc(-c2csc(NNC3=NCCCCC3)n2)cc1	Granule exo inh 56
N#CC1=C2SCN(Cc3ccccc3)CN2C(=O)CC1c1ccccc1F (configuration not stated)	none
Cc1nn(C)c(C)c1/C=N/NC(=O)C(C)(C)Oc1ccc(Cl)cc1	none
COc1cc(OC)c(C2Nc3cccc4cccc(c34)N2)c(OC)c1	Granule exo inh 76
CCOc1ccc(/C=C/C(=O)Nc2ccc(C(N)=O)cc2)cc1OC	none
COc1ccc(NC(=O)c2cc([N+](=O)[O-])ccc2N2CCCC2)cc1	none
Cc1oc2c(c1C(=O)c1ccccc1)C(=O)C(=O)c1ccccc1-2	Apaf-1 inh 91, Granule exo inh 102
COC(=O)CCC(=O)OC1(C)C(=O)C2=CN(CCCCO)C(c3ccc(OC)cc3)=CC2=C(Br)C1=O (configuration not stated)	Apaf-1 inh 80 (no result: MPTP inh, iPSC survival up, Granule exo inh)
COc1cc(OC)c(C2CC(=O)N3CN(c4ccccc4)CSC3=C2C#N)cc1OC (configuration not stated)	none
CN(C1=C(NC(=O)c2ccccc2)C(=O)c2ccccc2C1=O)C1CCS(=O)(=O)C1 (configuration not stated)	Apaf-1 inh 88
C#CCOCCOCCOCCNc1nc(N2CCN(C(=O)C(Cc3ccc(O)cc3)n3cc(C(N)CC(C)C)nn3)CC2)nc(N2CCN(C(=O)C(Cc3cc4ccccc4[nH]3)n3cc(C(N)C(C)CC)nn3)CC2)n1 (configuration not stated)	UBC13 polyUb 77 (no result: MPTP inh, iPSC survival up, Granule exo inh)
COC(=O)CCC(=O)OC1(C)C(=O)C2=CN(CCN3CCOCC3)C(c3ccc(OC)cc3)=CC2=C(Br)C1=O (configuration not stated)	Apaf-1 inh 86 (no result: MPTP inh, iPSC survival up, Granule exo inh)
CC(/C=C1\SC(=Nc2cccnc2)NC1=O)=C\c1ccccc1	Granule exo inh 57
CCCNC(=O)C1(C)CCCN(C(=O)c2cc(F)ccc2C)C1 (configuration not stated)	none (no result: UBC13 polyUb, Apaf-1 inh, MIN6 prolif)
CN(CC(=O)Nc1cccc2ccccc12)C(=O)c1ccc(F)cc1F	none
CCn1c(/C=C/c2c(C)n(CC)c3ccccc23)nc2ccccc2c1=O	none
CC(OC(=O)c1cccc(S(=O)(=O)N2CCN(C)CC2)c1)C(=O)Nc1ccc(C(N)=O)cc1 (configuration not stated)	iPSC survival up 21
COc1cccc2[nH]c3c(N4CCCCC4)ncnc3c12	Granule exo inh 69
CC(=O)c1ccc(-c2ccc(C(=O)NC3CC(C)(C)NC(C)(C)C3)o2)cc1	none
CC1CCc2c(sc(Nc3nc4c(F)cccc4s3)c2C(N)=O)C1 (configuration not stated)	Granule exo inh 85
CC(C)(C)C(=O)NC1CC2CCCC(C1)N2C(=O)Nc1ccccc1 (configuration not stated)	none
O=Nc1c(-c2cccc([N+](=O)[O-])c2)nc2ncccn12	Granule exo inh 74
O=[N+]([O-])c1c(Nc2ccccc2O)ccc2nonc12	none
COc1ccc(C(=O)COC(=O)CCN2C(=O)C3C4C=CC(C5CC45)C3C2=O)cc1 (configuration not stated)	none
COC(=O)c1ccccc1N/C=C1\CCc2c(c(C)nn2-c2ccccn2)C1=O	Apaf-1 inh 69, Granule exo inh 65
